Molecules are shown by their SMILES.

IC50, Activity and inhibition data for six compounds are collected here from ChEMBL document CHEMBL2311261, “Biocatalytic synthesis, structural elucidation, antioxidant capacity and tyrosinase inhibition activity of long chain fatty acid acylated derivatives of phloridzin and isoquercitrin” (Bioorg Med Chem, 2013).

Experiment [1] concerns Radical scavenging activity. In words: Antioxidant activity assessed as DPPH radical scavenging activity. In kind it is functional. A digest of the protocol:
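Test compounds at a series of concentrations in DMSO/chloroform/methanol (1:8:4), mixed 1:1 (v/v) with 0.2 mM DPPH and incubated 30 min at 25 °C. Absorbance read at 520 nm from 0 s and every 300 s until plateau. Run in triplicate.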
For orientation: Loss of DPPH colour is used to gauge radical scavenging.

Experiment [2] in a line: Antioxidant activity assessed as Trolox equivalents of 0.001 mmol/L solution by ORAC assay. Format: functional.
A short description of experiment [3]: Antioxidant activity assessed as Trolox equivalents of 1 mmol/L solution by FRAP assay. Format: functional. A digest of the protocol: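 FRAP reagent made daily from 300 mmol l⁻¹ acetate buffer (pH 3.6), 10 mmol l⁻¹ TPTZ and 20 mmol l⁻¹ FeCl3 (10:1:1). Trolox calibration 50–1000 μmol l⁻¹. Result given as Trolox equivalents of a 1 mmol l⁻¹ solution. Run in triplicate.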

Experiment [4] deals with tyrosinase (Agaricus bisporus). In words: Inhibition of mushroom tyrosinase using L-DOPA substrate at 10 uM.
In experiment [5] the test system is tyrosinase (Agaricus bisporus). Description: Inhibition of mushroom tyrosinase using L-DOPA substrate at 100 uM.
Experiment [6] deals with tyrosinase (Agaricus bisporus). Description: Inhibition of mushroom tyrosinase using L-DOPA substrate at 1000 uM.
Experiment [7] is described as follows: Antioxidant activity assessed as Trolox equivalents of 0.01 mmol/L solution by ORAC assay. In kind it is functional.

Turning to `CCCCCCCCCCCCCCCCCC(=O)OC[C@H]1O[C@@H](Oc2c(-c3ccc(O)c(O)c3)oc3cc(O)cc(O)c3c2=O)[C@H](O)[C@@H](O)[C@@H]1O`, in experiment [1], the IC50 (usually the point on the concentration scale where inhibition reaches its midpoint) is 42 µM. The values for the Activity in experiment [2] and in experiment [3] were 310 µmol/L and 622 µmol/L, respectively.

As to `O=c1c(O[C@@H]2O[C@H](CO)[C@@H](O)[C@H](O)[C@H]2O)c(-c2ccc(O)c(O)c2)oc2cc(O)cc(O)c12` [ISOQUERCETIN], the IC50 in experiment [1] was determined as 17.9 µM. Further, the Activity in experiment [2] came to 473 µmol/L; in experiment [3], 1500 µmol/L.

Consider `CCCCCCCC/C=C\CCCCCCCC(=O)OC[C@H]1O[C@@H](Oc2c(-c3ccc(O)c(O)c3)oc3cc(O)cc(O)c3c2=O)[C@H](O)[C@@H](O)[C@@H]1O`, for which the IC50 in experiment [1] was found to be 38.2 µM. The Activity was determined as 265 µmol/L in experiment [2] and 536 µmol/L in experiment [3]. In addition, the inhibition (commonly the relative decrease from the control value, in per cent) in experiment [4] came to 38.9%; in experiment [5], 47.5%; in experiment [6], 62.4%.

`CCCCC/C=C\C/C=C\CCCCCCCC(=O)OC[C@H]1O[C@@H](Oc2c(-c3ccc(O)c(O)c3)oc3cc(O)cc(O)c3c2=O)[C@H](O)[C@@H](O)[C@@H]1O`: the IC50 in experiment [1] was 60.4 µM. The Activity amounted to 491 µmol/L in experiment [2] and 340 µmol/L in experiment [3]. The figures for the inhibition in experiment [4], in experiment [5] and in experiment [6] were 32.1%, 73.3% and 80.6%, respectively.

As to `O=C(CCc1ccc(O)cc1)c1c(O)cc(O)cc1O[C@@H]1O[C@H](CO)[C@@H](O)[C@H](O)[C@H]1O` [PHLORIZIN], the IC50 in experiment [1] is 1490 µM. In addition, the Activity in experiment [7] was found to be 120 µmol/L.

As to `CC/C=C\C/C=C\C/C=C\CCCCCCCC(=O)OC[C@H]1O[C@@H](Oc2c(-c3ccc(O)c(O)c3)oc3cc(O)cc(O)c3c2=O)[C@H](O)[C@@H](O)[C@@H]1O`, the 50% inhibitory concentration (IC50) in experiment [1] turned out to be 97.9 µM. Besides, the Activity came out at 490 µmol/L in experiment [2] and 614 µmol/L in experiment [3]. In addition, the inhibition was 55.8% in experiment [4], 78.8% in experiment [5] and 85.5% in experiment [6].
